Screening data as filed in PubChem.
This is one part of a sample in which hits are shown more often than they occur.
CHOP UPR activ – apoptotic UPR (CHOP) activation. actives 0.34% (n = 330,000). AID 449763. CHO-CHOP luciferase reporter, luminescence; percent of tunicamycin response over DMSO baseline. activation, % at 10 µM;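 active = at 10 µM dose, activation of 40% or more, normalized to positive control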;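 note: 100% = tunicamycin at 10 µg/mL and 0% = DMSO alone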
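Material: CHO-CHOP cells, stable luciferase reporter of PERK-eIF2a-CHOP signalling; quantity: 500 reporter cells seeded per well; buffer or medium: F12 medium containing 10% fetal bovine serum; compound: one dose, 10 µM in 0.5% DMSO; incubation: 6 h compound treatment, 37 °C; measured by: Steady-Glo luciferase luminescence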
CHOP inhibitor – blocks CHOP induction under ER stress; CHO-K1 CHOP-promoter luciferase, tunicamycin-induced, 15-18 h; inhibition, % at 10 µM; actives 3.8% (n = 220,000); AID 2732;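 active = compounds that reduced the stress-induced luciferase reporter signal by more than about 70% of percent inhibition, limit read from the data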;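 note: 0% = tunicamycin plus vehicle and 100% = wells without tunicamycin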
TLR9-MyD88 inh – inhibitors of human TLR9-MyD88 binding. CHO BLA complementation TLR9-MyD88, CCF4 FRET ratio. inhibition, % at 4.98 µM. actives 0.21% (n = 340,000). Q9NR96+Q99836;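 active = inhibition above the mean over all tested compounds plus 3 SD, cut at about 21% in these data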;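 note: 0% = DMSO only wells and 100% = clavulanate BLA inhibitor control wells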
NOD2-RIPK2 inh – NOD2-RIPK2 protein interaction inhibition; O43353; CHO BLA complementation NOD2-RIPK2, CCF4 ratio; inhibition, % at 4.98 µM; actives 0.38% (n = 360,000); in the data active = inhibition above about 21%;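 note: 0% = vehicle only and 100% = reference blocker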
Target sequence (O43353 whole entry, looked up): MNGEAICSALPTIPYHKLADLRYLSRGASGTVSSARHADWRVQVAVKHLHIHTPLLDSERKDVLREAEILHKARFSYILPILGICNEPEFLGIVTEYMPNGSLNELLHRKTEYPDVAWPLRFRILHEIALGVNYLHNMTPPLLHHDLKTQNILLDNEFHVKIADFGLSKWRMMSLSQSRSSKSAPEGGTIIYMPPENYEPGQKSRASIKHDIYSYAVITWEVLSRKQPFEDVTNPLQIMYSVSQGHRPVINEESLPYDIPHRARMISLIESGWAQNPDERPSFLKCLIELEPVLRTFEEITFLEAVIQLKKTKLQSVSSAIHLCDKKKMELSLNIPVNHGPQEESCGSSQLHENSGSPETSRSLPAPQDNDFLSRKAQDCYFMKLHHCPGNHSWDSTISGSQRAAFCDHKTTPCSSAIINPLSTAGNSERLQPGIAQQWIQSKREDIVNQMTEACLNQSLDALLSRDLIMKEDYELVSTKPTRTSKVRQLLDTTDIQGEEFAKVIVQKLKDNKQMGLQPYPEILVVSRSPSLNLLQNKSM
TLR4 MyD88 comp – inhibitors of human TLR4-MyD88 binding; O00206+Q99836; HeLa CL3-4 TLR4/MyD88 BLA complementation, FRET ratio; inhibition, % at 8.4 µM; actives 0.18% (n = 200,000); in the data active = inhibition above about 25%;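 note: 0% = vehicle and 100% = reference inhibitor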
UPR XBP1 act – activators of adaptive arm of unfolded protein response (XBP1); activation, % at 20 µM; actives 0.33% (n = 330,000); CHO-XBP1 luciferase reporter, IRE1-XBP1 UPR activation, luminescence; percent of tunicamycin response, DMSO as zero;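 active = versus positive control, 20 µM dose yields 30% or more activation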;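 note: 100% = tunicamycin at 10 µg/mL and 0% = DMSO only wells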
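assay system = CHO-XBP1 luciferase reporter cells | amount = 1000 cells/well | buffer or medium = F12 plus 10% FBS | compound dosing = single point, 20 µM final compound, 1% DMSO | incubation = 16-18 h cell attachment at 37 °C, then 6 h compound exposure | detection = Steady-Glo luminescence read | controls = tunicamycin 10 µg/mL and vehicle-only wells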
Numbers without * were called inactive; · = no result given.

SMILES	CHOP UPR activ	CHOP inhibitor	TLR9-MyD88 inh	NOD2-RIPK2 inh	TLR4 MyD88 comp	UPR XBP1 act
O=C(c1cc2ccccc2o1)N1CCN(c2cccc(Cl)c2)CC1	1	·	0	4	·	-3
COc1ccc(CCC(C)Nc2ccc(F)cc2)cc1 (stereo not given)	-2	88*	0	-1	-11	-3
O=C(O)CNc1nc(NCc2ccc(Cl)cc2)ccc1[N+](=O)[O-]	·	·	6	-5	·	·
COc1ccccc1[C@H]1C(c2cccc(Cl)c2)=NN(c2ccccc2)[C@@H]1CO	1	·	1	37*	·	-2
COc1ccc(/C=C(/C(=O)Nc2ccccc2C(=O)NC(C)C)c2ccccc2)cc1	0	74*	4	-11	1	1
ONC(=NCc1ccccc1)c1ccccc1	·	·	10	-10	·	·
Cc1nnsc1C(=O)N/N=C/c1ccccc1	0	29	-5	-8	14	6
Cc1nc(Nc2ccccc2)sc1-c1ccccc1	7	70*	1	-2	-15	0
CCC(C)Sc1nc2c(cnn2-c2ccc(C)c(C)c2)c(=O)[nH]1 (stereo not given)	1	12	11	4	0	7
Cc1ccc(N=Nc2c(N)[nH]n3c(=O)cc(-c4ccccc4)nc23)cc1	1	75*	-4	-4	8	2
CN(CC1COc2ccccc2O1)C(=O)c1cccc(S(=O)(=O)N2CCCC2)c1 (stereo not given)	1	·	0	-1	·	-2
O=c1c2c3nc4ccccc4nc3n(-c3ccc4c(c3)OCCO4)c2ncn1C1CCCC1	77*	·	-3	5	·	10
Cc1cccc(C(=O)OC(C)C(=O)N2CCN(Cc3ccccc3)CC2)c1 (stereo not given)	1	·	-6	-6	·	0
CC(C)(C)n1nnnc1C(c1cccc(C#N)c1)N1CCC(Cc2ccccc2)CC1 (stereo not given)	5	80*	3	-1	-6	-3
COc1ccc(N=C2NC(=O)/C(=C\c3ccco3)S2)cc1	3	-13	-3	9	3	4
CCOc1cc(OCC)cc(C(=O)N2CCC[C@H]2C(=O)N2CCC[C@H]2C(=O)NCc2cccc(OC)c2)c1	·	·	·	0	·	·
O=C1NC(=Nc2ccc(Cl)cc2)SC1Cc1cc(Cl)ccc1Cl (stereo not given)	-2	71*	0	-4	4	1
Cc1ccc(C)c(N2C(=O)CC(Cc3ccccc3)C2=O)c1 (stereo not given)	0	·	-2	-25	·	0
CCCN(CCC)S(=O)(=O)c1ccc(C(=O)Nc2nnc(-c3cccc(OC)c3)o2)cc1	5	92*	1	-4	-10	4
Nc1nonc1-c1nc2ccccc2n1Cc1ccc(Cl)cc1	0	6	5	-2	16	4
Cc1ccc(CN(C)C(=O)CCNC(=O)c2ccc(Cl)cc2)o1	·	·	-19	-2	·	·
Cc1nnsc1C(=O)N/N=C/c1ccc2ccccc2c1O	-1	75*	4	-1	-15	2
Cc1cccc(N(C(=O)C(F)(F)F)C(C(=O)NC2CCCCC2)c2cccs2)c1 (stereo not given)	-1	39	-6	1	1	2
CC(C)Nc1nc(Oc2cccc(Cl)c2Cl)cc(C(F)(F)F)n1	0	75*	1	-14	-9	-1
CCOc1nc(C)ccc1-c1noc(-c2ccccc2OC)n1	1	72*	-7	-6	-11	4
SMILES	CHOP UPR activ	CHOP inhibitor	TLR9-MyD88 inh	NOD2-RIPK2 inh	TLR4 MyD88 comp	UPR XBP1 act
CC1CCCCN1c1nc(-c2ccncc2)nc2ccccc12 (stereo not given)	3	77*	-2	-10	-2	6
Cc1ccc(-n2c(N)c(C(=O)Nc3c(C)n(C)n(-c4ccccc4)c3=O)c3nc4ccccc4nc32)cc1C	8	91*	·	·	-4	0
CCC(C)NC(=O)c1cc(S(=O)(=O)N2CCCCC2)c[nH]1 (stereo not given)	-1	·	-2	3	·	1
Cc1cc(N2CCN(C(C(=O)NC3CCCC3)C(C)(C)C)CC2)c2ccccc2n1 (stereo not given)	·	·	·	-6	·	·
c1ccc(-c2nc(CSc3nnc(-c4cccs4)o3)cs2)cc1	0	-25	-3	-12	10	2
COc1ccc(N(CC(=O)Nc2ccc(C)c(C)c2)S(=O)(=O)c2c(C)noc2C)cc1	1	·	-22	-45	·	-10
Cc1c(C(=O)Nc2cccc([N+](=O)[O-])c2)csc1-c1ccccc1	4	65	2	2	-3	4
O=C(Oc1ccc2cc(Br)ccc2c1)N1CCCCCC1	4	85*	·	·	6	8
Cc1[nH]nc(N=CC2=C(O)CC(C)(C)CC2=O)c1-c1ccc(Cl)cc1	6	92*	0	3	2	13
CC(/C=N/n1c(-c2ccc(Cl)cc2)n[nH]c1=S)=C\c1ccco1	0	95*	-9	6	9	2
CCOC(=O)C1CCN(c2nc(C)nc3c2oc2ccccc23)CC1	-1	75*	-1	-3	·	-1
CN(c1ccc(C(=O)N2CCCCC2)cc1)S(C)(=O)=O	-2	79*	12	-4	3	-3
Cc1cc(Cl)ccc1OC(C)C(=O)Nc1ccc([N+](=O)[O-])cn1 (stereo not given)	0	75*	6	-14	11	-5
CCCNC(=O)C1(C)CCCN(C(=O)c2ccccc2OC(F)(F)F)C1 (stereo not given)	·	·	·	-13	·	·
COc1ccc(Nc2oc(-c3ccc(Cl)cc3)nc2C#N)cc1	3	85*	-5	6	6	4
O=C(NC1CCCCC1)C(c1ccc(F)cc1)N(Cc1ccco1)C(=O)Cn1nnc2ccccc21 (stereo not given)	0	74*	4	2	-9	0
O=C(CCN1CCN(CCO)CC1)Nc1ccc(OCc2ccccc2)cc1	-2	2	4	4	0	1
Cc1nnc(NC(=O)c2nc(S(=O)(=O)Cc3ccccc3C)ncc2Cl)s1	26	·	10	11	·	-8
O=C(Nc1ccccc1N(C(=O)c1ccco1)S(=O)(=O)c1cccs1)c1ccco1	-2	85*	2	-6	-6	-4
Cc1ccc(NC(=O)CN2CCCCCC2)c(Br)c1	·	75*	4	6	-9	·
COC(=O)[C@H]1C[C@H](OC(=O)NC2CCCC2)[C@@]2(O)CN(S(=O)(=O)c3ccc(C)cc3)CC2[C@H]1C(=O)OC (stereo not given in full)	·	·	-11	-6	·	·
CCCCN(C=O)c1c(CC)nc2ccc(C(=O)NCCOc3ccc(OC)cc3)cn12	·	·	·	-11	·	·
